SR-BI uptake up: SR-BI HDL lipid transfer activation; CHO ldlA[mSR-BI] cells, DiI-HDL uptake fluorescence, 3 h; 100 = double the neutral-control signal; activation, % at 12.5 µM; hit rate 0.096% among 320,000; AID 504775;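 active = mean replicate activation of at least 60% and every replicate at or above 60%; inconclusive = mean or all-replicate condition met, but not both; inactive = mean below 60% and not all replicates reaching 60%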;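 note: 0% = median plate neutral-control signal and 100% = twice that signal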
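Assay system: LDL receptor-deficient CHO ldlA cells overexpressing murine SR-BI / Medium: BSA-supplemented, HEPES-buffered Ham's F12, pH 7.4 / Probe or stimulus: DiI-labelled HDL at 10 µg/mL final / Timing: compound with DiI-HDL co-incubation, 3 h at 37 °C / Technique: bottom-read cell fluorescence after medium removal, ex 550/em 595 nm / Measure: HDL uptake via cellular fluorescence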
CDK5 p35 inh: CDK5/p35 (human) kinase inhibition. hit rate 0.01% among 330,000. inhibition, % at 10 µM. AID 488839. Q00535+Q15078. Recombinant CDK5/p35, ADP-Glo luminescence, 60 min;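 active = highest replicate inhibition of at least 50% and at least 75% of replicates reaching 50%; inconclusive = only one of the two criteria met; inactive = both criteria failed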;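 note: plate controls were DMSO neutral control for no effect and GW8510 at 10 µM for full effect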
Target sequence (Q00535 whole entry, looked up): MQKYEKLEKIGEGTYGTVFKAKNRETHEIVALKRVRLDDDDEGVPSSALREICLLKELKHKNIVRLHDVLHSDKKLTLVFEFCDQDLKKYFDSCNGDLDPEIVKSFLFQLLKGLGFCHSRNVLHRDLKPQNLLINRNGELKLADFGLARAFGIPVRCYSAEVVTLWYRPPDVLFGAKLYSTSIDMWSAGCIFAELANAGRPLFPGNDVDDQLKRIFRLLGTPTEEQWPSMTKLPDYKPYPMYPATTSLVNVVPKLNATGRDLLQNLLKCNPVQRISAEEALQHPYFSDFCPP
Target sequence (Q15078 whole entry, looked up): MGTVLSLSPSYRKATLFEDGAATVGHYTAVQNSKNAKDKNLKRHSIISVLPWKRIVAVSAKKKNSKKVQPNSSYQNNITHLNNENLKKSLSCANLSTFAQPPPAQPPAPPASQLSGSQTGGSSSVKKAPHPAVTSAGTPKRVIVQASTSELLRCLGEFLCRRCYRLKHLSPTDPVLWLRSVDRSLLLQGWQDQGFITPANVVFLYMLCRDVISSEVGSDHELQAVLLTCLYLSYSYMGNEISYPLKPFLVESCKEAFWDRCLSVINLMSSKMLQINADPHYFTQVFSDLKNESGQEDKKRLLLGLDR
SR-BI DiI inh: blocks mouse SR-BI lipid uptake from DiI-HDL; inhibition, % at 12.5 µM; ldlA[mSR-BI] CHO cells, DiI-HDL uptake fluorescence, 3 h; AID 488896; hit rate 0.96% among 320,000; Q61009;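 active = mean replicate inhibition of at least 70% and a set share of replicates each scoring 70 or more; inconclusive = meets just one of the two criteria; inactive = fails both criteria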;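 note: 0% = median of neutral control wells and 100% = median of positive control wells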
PKA-R1A act: activators of PKA-R1A complex; PKA-R1A dissociation, Cy5-IP20 fluorescence polarization; scaled: DMSO 0%, 113 µM cGMP 100%; activation, % at 11.4 µM; hit rate 0.083% among 340,000; P00514+P68181;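 active = percent activation above the mean of all tested compounds plus 3 SD, cut at about 19% in these data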;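 note: higher means more PKAc released from R1A so a rise in polarization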
PKA-R2B act: activators of human PKA-R2B complex. P22694+P31323. PKA-R2B holoenzyme dissociation, Cy5-IP20 fluorescence polarization; R2B truncated from residue 108, S112A mutant; 0% DMSO only, 100% 113 µM cGMP. activation, % at 11.4 µM. hit rate 0.079% among 340,000. AID 504700;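 active = activation above a cutoff set at the mean over all compounds plus 3 SD, cut at about 18% in these data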;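 note: higher means more holoenzyme dissociation and a rise in polarization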
dFosB activator: activators of mouse delta FosB homodimer | activation, % at 25 µM | P13346 | hit rate 0.99% among 340,000 | purified delta FosB, TAMRA-CDK5 oligo fluorescence polarization; percent of positive-control signal above neutral wells;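 active = mean activation above about 17%, with every replicate also reaching it, limit read from the data, passing the limit was not always enough; inconclusive = only one of the two conditions met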
DiI quencher: quenches DiI-HDL fluorescence, an SR-BI assay artifact; cell-free DiI-HDL fluorescence quenching, 30 min; hit rate 20% among 470; shares compounds with SR-BI DiI inh; AC50, µM (titrated, usually from 35 µM), for inactives: at the highest dose activity change, negative = quenching;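 active = quenching, a falling signal, with AC50 below a set limit tied to the top valid dose, actives reach about 32 µM in these data; inconclusive = no clear call, values can overlap the other calls; inactive = rising signal, and the rest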
Numbers without * were called inactive; ? = inconclusive; · = no result shown. An excerpt weighted towards active compounds, which were near 2.1% of everything screened.

SMILES | SR-BI uptake up | CDK5 p35 inh | SR-BI DiI inh | PKA-R1A act | PKA-R2B act | dFosB activator | DiI quencher
CCOc1ccccc1NC(=O)N1C2CCCC1CC(NC(=O)C1CC1)C2 (configuration not stated) | -7.1 | 1.6 | 7.1 | -3.3 | -0.3 | -3.4 | -0.5%
Cc1ccc(NC(=O)c2ccc3c(c2)CCN3S(C)(=O)=O)cc1C | -70.4 | -0.1 | ? | -5.2 | 10.3 | -5.3 | 0.3%
Cc1ccc(C)c(NC(=O)c2ccc3c(c2)N(Cc2ccc(F)cc2)C(=O)CS3=O)c1 (configuration not stated) | 6.7 | 0.6 | -6.7 | -21.1 | 4.2 | -12.0 | -2.8%
COc1ccccc1NS(=O)(=O)c1cc(NC(=O)COc2ccccc2F)ccc1N1CCOCC1 | -41.7 | 2.9 | 41.7 | -9.1 | 10.1 | 4.4 | ·
CCOC(=O)Cc1csc(NC(=O)c2ccc3ncsc3c2)n1 | -30.4 | 4.8 | 30.4 | -4.6 | -11.2 | -13.2 | ·
Cc1ccc(S(=O)(=O)N(CC(=O)N2CCOCC2)c2ccc(C(C)C)cc2)cc1 | 1.4 | -1.6 | -1.4 | -7.5 | 2.2 | -11.6 | ·
Cc1ccc(C(=O)Nc2cnc3ccccn3c2=O)cc1 | 15.5 | 2.3 | -15.5 | -1.5 | -0.7 | -0.6 | ·
Cc1nnc(SCC(=O)Nc2ccccc2F)n1Cc1ccco1 | · | 1.0 | · | -13.3 | -5.3 | 3.1 | ·
CCOc1ccccc1NC(=O)C(CC(C)C)NC(=O)C1CCC(C)CC1 (configuration not stated) | -79.6 | 0.3 | 79.6* | -8.9 | -10.8 | -8.3 | -2.8%
CC(C)c1ccc(C(=O)CN2C(=O)NC3(CCc4ccccc43)C2=O)cc1 (configuration not stated) | -18.8 | -1.6 | 18.8 | -11.7 | -20.0 | -7.6 | ·
CC(C)(C)N(Cc1ccccc1)C(=O)COC(=O)CN1C(=O)NC2(CCCC2)C1=O | -75.6 | -1.3 | 75.6* | 6.4 | 12.5 | -3.9 | 2.0%
CCC(=O)N1CCc2cc(S(=O)(=O)N3CCN(c4ccccc4Cl)CC3)ccc21 | 5.5 | -0.3 | -5.5 | 0.5 | 0.7 | -8.7 | ·
CC(C)COC(=O)N(C)C[C@H]1OCc2cnnn2CCCC(=O)N([C@H](C)CO)C[C@@H]1C | · | · | · | -4.8 | 4.2 | · | ·
COc1ccccc1-n1cnc2cc(NCc3ccco3)ccc21 | -75.8 | 0.0 | 75.8* | 2.3 | 4.6 | -4.0 | -18.6%
Cc1cccc(N2CCN(CCCNC(=O)c3ccc(NC(=O)C4=CSCCO4)cc3)CC2C)c1 (configuration not stated) | -44.8 | -2.5 | 44.8 | -3.0 | 11.9 | -7.3 | ·
CN(C(=O)c1ccc2c(c1)CCN2S(C)(=O)=O)c1ccccc1 | -20.0 | 1.5 | 20.0 | -7.3 | -0.1 | 2.6 | -1.8%
O=C(NCc1ccc2c(c1)OCO2)c1ccc(CS(=O)Cc2ccc(Cl)cc2)o1 (configuration not stated) | · | 0.1 | 35.2 | -3.4 | -3.4 | -5.6 | ·
CC(=O)Nc1ccc(S(=O)(=O)N2CCC(C(=O)NCCC(=O)NCc3ccccc3)CC2)cc1 | -119.4 | -1.5 | 119.4* | -4.5 | -1.7 | -5.7 | -2.6%
COc1ccc(OC)c(CN2CCN(C(=O)[C@@H](NC(=O)c3cccc(C)c3)C(C)C)CC2)c1 | -12.7 | 0.4 | 12.7 | 0.2 | 7.1 | -10.2 | ·
CCOc1ccc(CCNC(=O)C2CC(=O)N(c3ccccc3OCC)C2)cc1OCC (configuration not stated) | -79.1 | -0.2 | 79.1* | -9.2 | -9.7 | 1.7 | -1.0%
Cc1c(C(=O)Nc2cccc(Cl)c2)c2ccccn2c1CCc1ccncc1 | -94.1 | 1.1 | 94.1* | -3.0 | -11.6 | -11.8 | 25.2µM*
O=C(c1cn(-c2ccccc2)nc1-c1cccc([N+](=O)[O-])c1)N1CCCCC1 | -72.5 | -0.4 | 72.5* | 3.9 | -9.4 | -0.8 | -19.4%
CN(C)S(=O)(=O)c1cccc(NC(=O)C2CCCN(C(=O)c3ccc(Cl)cc3)C2)c1 (configuration not stated) | · | · | · | 2.0 | -9.9 | · | ·
Cc1cc(C)cc(NC(=O)c2ccc3c(c2)CCN3S(C)(=O)=O)c1 | -76.6 | 0.6 | 76.6* | -11.5 | -7.5 | -8.9 | 2.7%
CC(=O)c1c(C)[nH]c(C(=O)OCc2nc3ccsc3c(=O)[nH]2)c1C | -71.1 | 1.0 | 71.1* | -11.5 | 4.8 | -5.9 | -6.0%
SMILES | SR-BI uptake up | CDK5 p35 inh | SR-BI DiI inh | PKA-R1A act | PKA-R2B act | dFosB activator | DiI quencher
CCCC(=O)Nc1ccccc1-c1nnn(CC(=O)Nc2ccc(OC)cc2)n1 | -37.2 | -0.4 | 37.2 | -12.0 | 1.9 | 10.5 | ·
CN(C)C(=O)c1ccc(-n2nc(C(F)(F)F)c3c2CCCC3)cc1 | -82.7 | 3.0 | 82.7* | -6.0 | 3.7 | -1.2 | -5.1%
COc1ccc(-c2nnn(CC(=O)N(c3cccc(O)c3)C(C)C(=O)NC3CCCC3)n2)cc1OC (configuration not stated) | -15.8 | -0.8 | 15.8 | 0.2 | -1.1 | -8.9 | ·
O=C(OCc1ccccc1)N1CCC2CC1c1cc(-c3ccccc3)ccc12 (configuration not stated) | 11.4 | 0.8 | -11.4 | -3.3 | 0.4 | -13.5 | -0.8%
CCC(C(=O)NC1CCCC1)N(C(=O)Cn1nnc(-c2ccc(OC)c(OC)c2)n1)c1cccc(O)c1 (configuration not stated) | -28.0 | -0.7 | 28.0 | 0.8 | -3.3 | -12.0 | 0.0%
COc1ccc(/C=N/NC(=O)CNC(=O)/C=C/c2ccccc2OC)cc1 | · | -0.2 | · | -13.3 | 1.0 | -8.9 | ·
COc1ccc(N(CC(=O)NC2CCCC2)C(=O)Cn2nnc(-c3ccc(OC)c(OC)c3)n2)cc1 | -80.0 | 0.4 | 80.0* | -13.3 | 3.9 | -8.7 | -3.9%
CC(=O)Nc1c(I)c(C(=O)N[C@H]2C(O)O[C@H](CO)[C@@H](O)[C@@H]2O)c(I)c(N(C)C(C)=O)c1I (some centres not stated) | 1.2 | -1.0 | -1.2 | -0.1 | -0.4 | 6.3 | -1.1%
COc1ccc(CNC(=O)c2ccc(N3CCOCC3)c([N+](=O)[O-])c2)cc1 | -11.8 | -0.8 | 11.8 | -5.3 | -1.2 | -11.5 | ·
Nc1nc(=S)c2ncn(C3OC(CO)CC3O)c2[nH]1 (configuration not stated) | 25.7 | 1.4 | -25.7 | -3.1 | 2.6 | -4.8 | ·
Cc1cc(N2CCN(C(=O)c3ccco3)CC2)n2ncc(-c3ccccc3)c2n1 | -78.3 | 1.3 | 78.3* | -3.8 | 10.5 | -1.0 | -9.5%
COc1cc(C2C3=C(CC(C)(C)CC3=O)N(C)C3=C2C(=O)CC(C)(C)C3)cc(Br)c1O | -23.3 | 1.2 | 23.3 | 5.9 | -1.9 | -14.4 | ·
Cc1ccc(NC(=O)CCc2c(C)nn(-c3ccc(N4CCCCC4)nn3)c2C)cc1 | -44.1 | · | 44.1 | 6.2 | 2.5 | -5.0 | ·
CC(C)N1CCOC1c1ccccc1 (configuration not stated) | 13.1 | 0.0 | -13.1 | 0.8 | 3.8 | 5.4 | ·
